Measured values taken from ChEMBL document CHEMBL4304816, “A Novel Biphenyl-based Chemotype of Retinoid X Receptor Ligands Enables Subtype and Heterodimer Preferences” (ACS Med Chem Lett, 2019).
Each block holds one molecule with its values, some of them ahead of it. Calls of active or inactive are those of the source. The calls are words filed in the database; no cut-off is given here.

Experiments:
Assay type in all cases: cell-based
[1] = molecular target: T1, Retinoic acid receptor RXR-gamma (Homo sapiens, UniProt P48443); test: Agonist activity at Gal4-LBD fused RXRgamma (unknown origin) expressed in HEK293T cells after 14 to 16 hrs by dual-Glo luciferase assay
T1 sequence (P48443 whole entry): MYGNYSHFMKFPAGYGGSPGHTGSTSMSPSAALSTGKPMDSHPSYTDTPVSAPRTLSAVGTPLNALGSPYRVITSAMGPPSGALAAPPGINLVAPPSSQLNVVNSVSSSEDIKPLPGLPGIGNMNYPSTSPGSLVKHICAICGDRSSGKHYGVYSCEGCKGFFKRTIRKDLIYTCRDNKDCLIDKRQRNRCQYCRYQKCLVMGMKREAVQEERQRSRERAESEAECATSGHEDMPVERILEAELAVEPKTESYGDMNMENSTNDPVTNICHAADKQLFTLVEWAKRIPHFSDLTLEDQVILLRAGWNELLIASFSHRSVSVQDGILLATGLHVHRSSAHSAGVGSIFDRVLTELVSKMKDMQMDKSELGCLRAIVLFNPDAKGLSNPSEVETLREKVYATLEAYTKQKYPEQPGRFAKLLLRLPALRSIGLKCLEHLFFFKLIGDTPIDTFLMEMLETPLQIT
Outline: (§1)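 Gal4-hybrid RXRα/β/γ reporter gene assays in HEK293T cells. Fold activation is the maximal fold activation versus 0.1% DMSO.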

[2] = Agonist activity at full-length human RXR/LXR expressed in HEK293T cells at 10 uM after 14 to 16 hrs in presence of 1 uM T0901317 by dual-glo luciferase reporter gene assay relative to T0901317; details: HEK-293T, read-out: Activity
Outline: (§2)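 Synergy format: the test compound was co-applied with the partner-receptor reference agonist at 1 μM, either T0901317 (RXR:LXR) or rosiglitazone (RXR:PPARγ). Relative synergistic activation was derived from three independent experiments, each in duplicate; mean reported.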

Homo sapiens = species on record: Homo sapiens; test: Agonist activity at full-length human PPARgamma/RXR expressed in HEK293T cells at 10 uM after 14 to 16 hrs by dual-glo luciferase reporter gene assay relative to untreated control
Outline: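 RXR:PPARγ heterodimer reporter assay in HEK293T cells with test compound alone. Mean relative activation is taken versus 0.1% DMSO, from three independent experiments each run in duplicate.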

[3] = molecular target: T2, Retinoic acid receptor RXR-alpha (Homo sapiens) (UniProt P19793); test: Agonist activity at Gal4-LBD fused RXRalpha (unknown origin) expressed in HEK293T cells at 0.1 to 3 uM after 14 to 16 hrs in presence of RXR antagonist HX531 by dual-Glo luciferase reporter gene assay
T2 sequence (whole entry): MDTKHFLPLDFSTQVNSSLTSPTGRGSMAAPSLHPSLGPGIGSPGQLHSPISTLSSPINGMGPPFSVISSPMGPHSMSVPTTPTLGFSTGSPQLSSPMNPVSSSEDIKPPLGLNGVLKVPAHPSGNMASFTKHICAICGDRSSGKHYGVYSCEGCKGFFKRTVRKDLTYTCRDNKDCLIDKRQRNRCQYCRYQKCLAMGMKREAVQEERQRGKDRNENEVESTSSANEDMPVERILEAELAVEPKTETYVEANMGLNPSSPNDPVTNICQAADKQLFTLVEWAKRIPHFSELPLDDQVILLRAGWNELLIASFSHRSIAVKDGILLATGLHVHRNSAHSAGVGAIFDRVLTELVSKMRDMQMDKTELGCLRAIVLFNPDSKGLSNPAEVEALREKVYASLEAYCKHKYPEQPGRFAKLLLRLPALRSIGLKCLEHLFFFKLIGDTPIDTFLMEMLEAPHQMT

[4] = molecular target: T3, Retinoic acid receptor RXR-beta (Homo sapiens) (UniProt P28702); test: Agonist activity at Gal4-LBD fused RXRbeta (unknown origin) expressed in HEK293T cells assessed as fold activation after 14 to 16 hrs by dual-Glo luciferase assay relative to untreated control; outline: as §1
T3 sequence (whole entry): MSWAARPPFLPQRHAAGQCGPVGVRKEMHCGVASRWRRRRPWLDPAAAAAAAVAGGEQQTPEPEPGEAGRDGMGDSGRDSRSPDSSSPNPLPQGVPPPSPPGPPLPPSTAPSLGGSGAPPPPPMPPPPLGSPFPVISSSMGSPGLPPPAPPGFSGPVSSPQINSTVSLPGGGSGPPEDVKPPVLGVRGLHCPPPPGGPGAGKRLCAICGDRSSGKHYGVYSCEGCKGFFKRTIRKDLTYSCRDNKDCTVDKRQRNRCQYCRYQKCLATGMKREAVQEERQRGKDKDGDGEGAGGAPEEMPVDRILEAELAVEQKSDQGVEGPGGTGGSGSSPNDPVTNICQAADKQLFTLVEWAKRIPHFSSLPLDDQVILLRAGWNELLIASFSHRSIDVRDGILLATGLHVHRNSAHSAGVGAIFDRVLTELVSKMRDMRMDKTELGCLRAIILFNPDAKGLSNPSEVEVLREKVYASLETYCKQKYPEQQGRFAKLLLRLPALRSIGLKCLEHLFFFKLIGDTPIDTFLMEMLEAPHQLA

[5] = Agonist activity at full-length human RXR/LXR expressed in HEK293T cells at 20 uM after 14 to 16 hrs in presence of 1 uM T0901317 by dual-glo luciferase reporter gene assay relative to T0901317; details: HEK-293T, read-out: Activity; outline: as §2
[6] = molecular target: T4, Retinoic acid receptor alpha (Homo sapiens) (UniProt P10276); test: Agonist activity at Gal4-LBD fused RARalpha (unknown origin) expressed in HEK293T cells at 20 uM after 14 to 16 hrs by dual-Glo luciferase assay
T4 sequence (whole entry): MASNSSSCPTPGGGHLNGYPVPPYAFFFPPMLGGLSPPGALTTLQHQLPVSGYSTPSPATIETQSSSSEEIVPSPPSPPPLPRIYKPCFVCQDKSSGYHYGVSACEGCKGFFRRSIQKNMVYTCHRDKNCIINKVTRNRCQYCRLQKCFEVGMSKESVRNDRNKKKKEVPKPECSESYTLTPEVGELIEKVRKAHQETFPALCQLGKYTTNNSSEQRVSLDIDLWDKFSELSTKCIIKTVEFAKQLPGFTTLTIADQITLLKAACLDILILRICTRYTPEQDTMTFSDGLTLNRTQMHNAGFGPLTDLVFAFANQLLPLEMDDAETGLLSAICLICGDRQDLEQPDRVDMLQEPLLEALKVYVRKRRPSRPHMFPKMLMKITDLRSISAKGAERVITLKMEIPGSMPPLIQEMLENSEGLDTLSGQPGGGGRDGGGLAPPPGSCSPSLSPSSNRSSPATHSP
Outline: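 Gal4-hybrid reporter gene selectivity panel of related nuclear receptors (PPARα/β/γ, RARα/β/γ) in HEK293T cells. Activity is read as mean fold activation versus 0.1% DMSO vehicle, n ≥ 2.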

EC50 [1]: 1000 nM | Activity [3]: inactive
Compound: Cc1cc(-c2cc(C(F)(F)F)cc(C(F)(F)F)c2)ccc1CC(=O)O
activity at 10 µM [2]: 64% | Activity (Homo sapiens): 139%

fold change (FC) [4]: 38
Compound: Cc1cc(-c2cc(C(C)(C)C)cc(C(C)(C)C)c2)ccc1C(=O)O

Activity [6]: Active
Compound: Cc1cc(-c2ccc(C(=O)O)cc2)cc(C(C)(C)C)c1
activity at 20 µM [5]: 70%
